{
  "source": "paper PMC5574666",
  "about": "(International Journal of Nanomedicine, 2017)",
  "key": {"[1]": {"assay": "In vivo pharmacokinetic study", "conditions": "male Sprague-Dawley rats, 5 mg·kg^−1 DOX i.v., n=6"}, "[2]": {"assay": "Biodistribution of DOX in tumor-bearing mice", "type": "in vivo", "conditions": "BALB/c nude mice bearing MCF-7/ADR tumors, 5 mg·kg^−1 DOX i.v., 1, 6, 12, 24 hours"}, "MCF-7 cells [3]": {"tested_on": "MCF-7 cells", "assay": "Cytotoxicity MTT assay", "type": "cell-based, Human", "conditions": "0.1-10 μg·mL^−1, 48 hours"}, "Maximum tolerated dose": {"assay": "Maximum tolerated dose", "type": "in vivo", "conditions": "BALB/c mice; for Animal death: 2 weeks", "method_in_brief": "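Female BALB/c mice were randomized into three formulation groups. […] Body weight and survival were monitored daily for 2 weeks. MTD was taken as the highest dose causing neither death from systemic toxicity nor >15% body weight loss over the study.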"}, "MCF-7 cells [4]": {"tested_on": "MCF-7 cells", "assay": "Cellular uptake", "type": "cell-based, Human", "conditions": "6 and 24 h"}, "MCF-7/ADR cells": {"tested_on": "MCF-7/ADR cells", "assay": "Cellular uptake", "type": "cell-based, Human", "conditions": "MCF-7/ADR cells compared with MCF-7 cells", "method_in_brief": "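MCF-7 and MCF-7/ADR cells were grown in DMEM with 10% FBS and 1% penicillin-streptomycin at 37°C and 5% CO2. They were seeded at 5×10^4 per well in 24-well plates and grown 24 h.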"}, "In vivo toxicity study": {"assay": "In vivo toxicity study", "set-up": "species or system BALB/c nude mice", "method_in_brief": "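Male BALB/c nude mice bearing MCF-7/ADR xenografts were randomized into five groups when tumors reached ~100 mm3. Groups received i.v. saline, carrier or test formulations. Body weight was tracked during the efficacy study. At its end, heart, liver, spleen, lung and kidney were excised, stained with H&E and examined microscopically at 200×.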"}},
  "note": "Values joined by “and” are separate entries in the source; they are usually repeats but may differ in a detail not shown here. Identical values can stand only once.",
  "data": [
    {"smiles": "COc1cccc2c1C(=O)c1c(O)c3c(c(O)c1C2=O)C[C@@](O)(C(=O)CO)C[C@@H]3O[C@H]1C[C@H](N)[C@H](O)[C@H](C)O1", "note": "[DOX, doxorubicin]", "values": [
      {"measurement": "AUC0–∞", "setting": "[1]", "value": "36.318 ± 6.517", "unit": "µg/mL/h"},
      {"measurement": "CL", "setting": "[1]", "value": "2.37 ± 0.467", "unit": "mL/min/kg"},
      {"measurement": "Cmax", "setting": "[1]", "value": "10275 ± 1219", "unit": "ng/mL"},
      {"measurement": "MRT0–∞", "setting": "[1]", "value": "3.429 ± 0.658", "unit": "h"},
      {"measurement": "Vd", "setting": "[1]", "value": "0.300 ± 0.073", "unit": "L/kg"},
      {"measurement": "DOX content in tumor", "setting": "[2]", "value": "negligible after 6 hours"},
      {"measurement": "cell viability", "setting": "MCF-7 cells [3]", "value": "effectively reduced the viability of MCF-7 cells in a dose-dependent manner"},
      {"measurement": "Weight loss", "setting": "Maximum tolerated dose; single i.v. dose 5 mg/kg DOX", "value": 2.0, "unit": "%"},
      {"measurement": "Animal death", "setting": "Maximum tolerated dose; single i.v. dose 5 mg/kg DOX", "value": "0/3"},
      {"measurement": "Weight loss", "setting": "Maximum tolerated dose; single i.v. dose 10 mg/kg DOX", "value": 7.4, "unit": "%"},
      {"measurement": "Animal death", "setting": "Maximum tolerated dose; single i.v. dose 10 mg/kg DOX", "value": "0/3"},
      {"measurement": "Animal death", "setting": "Maximum tolerated dose; single i.v. dose 15 mg/kg DOX, 15 mg/kg", "value": "2 out of 3 and 2/3"},
      {"measurement": "internalization into cells", "setting": "MCF-7 cells [4]", "value": "internalized into MCF-7 cells in a time-dependent manner"},
      {"measurement": "internalization into cells", "setting": "MCF-7/ADR cells", "value": "substantially reduced"},
      {"measurement": "bodyweight reduction", "setting": "In vivo toxicity study; BALB/c nude mice bearing MCF-7/ADR tumors, 5 mg DOX/kg", "value": 30, "unit": "%"},
      {"measurement": "H&E histology of main organs (heart, liver, spleen, lung, kidney)", "setting": "In vivo toxicity study; end of the antitumor inhibition test", "value": "caused cardiotoxicity"}
    ]}
  ]
}
